# Measured values taken from ChEMBL document CHEMBL1122161, “Irreversible enzyme inhibitors. 202. Candidate active-site-directed irreversible inhibitors of 5-fluoro-2'-deoxyuridine phosphorylase from Walker 256 rat tumor derived from 1-benzyl-5-(3-ethoxybenzyl)uracil” (J Med Chem, 1982).
# Assays:
# [1] = (§1) Ability for reversible inhibition of Walker 256 5-Fluoro-2'-deoxyuridine Phosphorylase; parameters: species or system Rattus norvegicus; settings: read-out: I 50
# Procedure, shortened: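 Enzyme from Walker 256 rat tumor, assayed with 400 μM FUDR as substrate in pH 5.9 arsenate-succinate buffer with 10% Me2SO. Value reported as concentration giving 50% inhibition.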
# [2] = species on record: Rattus norvegicus; test: Irreversible inhibition of Walker 256 FUDR phosphorylase; expressed as Vo/Vi, velocity without inhibitor to that of velocity with inhibitor
# Procedure, shortened: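 Walker 256 FUDR phosphorylase preincubated 20 min at ambient temperature with 20 μM (final) inhibitor in pH 5.9 arsenate-succinate buffer, 10% Me2SO, alongside zero-time tubes. Unbound inhibitor then removed by two 1-octanol extractions. Remaining activity assayed after adding 4 mM FUDR stock, stopped with 5% trichloroacetic acid, read as for reversible assay. V0/Vi of 2 corresponds to 50% inhibition.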
# [3] = as §1; parameters: species or system Rattus norvegicus; settings: read-out: I50
# Procedure, shortened: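 Walker 256 rat tumor FUDR phosphorylase (uridine-deoxyuridine phosphorylase) was assayed with 400 μM FUDR substrate in pH 5.9 arsenate-succinate buffer containing 10% Me2SO. The value is the inhibitor concentration giving 50% inhibition (I50).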
Compound,IC50 [3],IC50 [1],Ratio [2]
CCOc1cccc(Cc2cn(Cc3cccc(NC(=O)c4cccc(S(=O)(=O)F)c4)c3)c(=O)[nH]c2=O)c1,–,3.2 µM,1.1
O=c1[nH]c(=O)n(Cc2ccccc2)cc1Cc1ccccc1,2.6 µM,–,–
CCOc1cccc(Cc2cn(Cc3ccccc3)c(=O)[nH]c2=O)c1,–,1.2 µM,–
CCOc1cccc(Cc2cn(Cc3cccc(NC(=O)c4ccc(S(=O)(=O)F)cc4)c3)c(=O)[nH]c2=O)c1,–,2.5 µM,1
Cn1cc(Cc2ccccc2)c(=O)[nH]c1=O,6.2 µM,–,–
CCOc1cccc(Cc2cn(Cc3cccc(NC(=O)Nc4ccc(S(=O)(=O)F)cc4)c3)c(=O)[nH]c2=O)c1,–,1.9 µM,1.1
CCOc1cccc(Cc2cn(Cc3cccc(NC(=O)c4ccccc4)c3)c(=O)[nH]c2=O)c1,1.2 µM,–,1.2
CCOc1cccc(Cc2cn(Cc3cccc(NC(=O)Nc4cccc(S(=O)(=O)F)c4)c3)c(=O)[nH]c2=O)c1,–,1.1 µM,1.2
CCOc1cccc(Cc2cn(Cc3ccc(NC(=O)c4cccc(S(=O)(=O)F)c4)cc3)c(=O)[nH]c2=O)c1,–,33 µM,1
CCOc1cccc(Cc2cn(Cc3ccc(NC(=O)c4ccccc4)cc3)c(=O)[nH]c2=O)c1,3.8 µM,–,–
CCOc1cccc(Cc2cn(Cc3ccc(NC(=O)c4ccc(S(=O)(=O)F)cc4)cc3)c(=O)[nH]c2=O)c1,–,15 µM,1
CCOc1cccc(Cc2cnc(O)nc2O)c1,–,1.4 µM,–
O=c1[nH]c(=O)n(Cc2ccccc2)cc1Cc1cccc(OCc2ccccc2)c1,2.5 µM,–,–
O=c1[nH]c(=O)n(CCCOc2ccccc2)cc1Cc1ccccc1,5.7 µM,–,–

# Now from value to molecule, other results behind:
IC50 [3],Compound,IC50 [1],Ratio [2]
0.5 µM,Oc1ncc(Cc2cccc(OCc3ccccc3)c2)c(O)n1,–,–
5.3 µM,Oc1ncc(Cc2ccccc2)c(O)n1,–,–
1.9 µM,COc1cccc(Cc2cnc(O)nc2O)c1,–,–
